From ChEMBL document CHEMBL4325914, “Design and Evaluation of Potent EGFR Inhibitors through the Incorporation of Macrocyclic Polyamine Moieties into the 4-Anilinoquinazoline Scaffold” (J Med Chem, 2018)
Calls of active or inactive are those of the source. No cut-off for these calls is given here.

How the values were obtained:
[1] = tested on: A-431; test: cells; type: functional, cell-based; conditions: Homo sapiens, A-431, 72 h;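 note: antiproliferative activity measured with an MTT assay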
[2] = tested on: A549; test: cells; type: functional, cell-based; conditions: Homo sapiens, A549, 72 h
[3] = tested on: A549; test: Induction of apoptosis in human A549 cells assessed as early apoptotic cells at 8 uM after 72 hrs by FITC-annexin V/propidium iodide-double staining based flow cytometry (reference value: 9.38%); type: functional
[4] = Toxicity in human A549 cells xenografted BALB/c nude mouse assessed as effect on body weight at 30 mg/kg, ig administered every 2 days for 19 days; type: organism-based; conditions: in vivo, po
Method in brief: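 Female six-week-old BALB/c nude mice received 2.0 × 10^6 A549 cells subcutaneously. Dosing began at mean tumor size 200-400 mm3. 21 mice were randomized to vehicle (water, 30 mL/kg) or drug (30 mg/kg), both intragastric, every 2 days for 19 days. Body weight was recorded. Tumors were caliper-measured twice weekly (V = length × width²/2) and weighed at the end.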

[5] = tested on: A549; test: Cytotoxicity against human A549 cells assessed as effect on intracellular ATP levels at 0 to 2 uM after 24 hrs by luciferase-luciferin based assay; type: functional, cell-based
Method in brief: (§1)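 A549 cells were plated at 4000 per well and allowed to settle 12 h. They were then exposed to compound or DMSO for 24 h or 72 h. Medium was removed and reconstituted luciferase-luciferin reagent added. Luminescence was read within 1 min and converted to ATP concentration from a reference plot. Each concentration was run in quadruplicate.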

[6] = tested on: A549; test: animal or person; type: functional, Homo sapiens; conditions: Mus musculus, A549, po, read-out: TGI
[7] = biological target: Epidermal growth factor receptor (Homo sapiens, UniProt P00533)
Epidermal growth factor receptor (Homo sapiens, UniProt P00533), sequence (P00533 whole entry): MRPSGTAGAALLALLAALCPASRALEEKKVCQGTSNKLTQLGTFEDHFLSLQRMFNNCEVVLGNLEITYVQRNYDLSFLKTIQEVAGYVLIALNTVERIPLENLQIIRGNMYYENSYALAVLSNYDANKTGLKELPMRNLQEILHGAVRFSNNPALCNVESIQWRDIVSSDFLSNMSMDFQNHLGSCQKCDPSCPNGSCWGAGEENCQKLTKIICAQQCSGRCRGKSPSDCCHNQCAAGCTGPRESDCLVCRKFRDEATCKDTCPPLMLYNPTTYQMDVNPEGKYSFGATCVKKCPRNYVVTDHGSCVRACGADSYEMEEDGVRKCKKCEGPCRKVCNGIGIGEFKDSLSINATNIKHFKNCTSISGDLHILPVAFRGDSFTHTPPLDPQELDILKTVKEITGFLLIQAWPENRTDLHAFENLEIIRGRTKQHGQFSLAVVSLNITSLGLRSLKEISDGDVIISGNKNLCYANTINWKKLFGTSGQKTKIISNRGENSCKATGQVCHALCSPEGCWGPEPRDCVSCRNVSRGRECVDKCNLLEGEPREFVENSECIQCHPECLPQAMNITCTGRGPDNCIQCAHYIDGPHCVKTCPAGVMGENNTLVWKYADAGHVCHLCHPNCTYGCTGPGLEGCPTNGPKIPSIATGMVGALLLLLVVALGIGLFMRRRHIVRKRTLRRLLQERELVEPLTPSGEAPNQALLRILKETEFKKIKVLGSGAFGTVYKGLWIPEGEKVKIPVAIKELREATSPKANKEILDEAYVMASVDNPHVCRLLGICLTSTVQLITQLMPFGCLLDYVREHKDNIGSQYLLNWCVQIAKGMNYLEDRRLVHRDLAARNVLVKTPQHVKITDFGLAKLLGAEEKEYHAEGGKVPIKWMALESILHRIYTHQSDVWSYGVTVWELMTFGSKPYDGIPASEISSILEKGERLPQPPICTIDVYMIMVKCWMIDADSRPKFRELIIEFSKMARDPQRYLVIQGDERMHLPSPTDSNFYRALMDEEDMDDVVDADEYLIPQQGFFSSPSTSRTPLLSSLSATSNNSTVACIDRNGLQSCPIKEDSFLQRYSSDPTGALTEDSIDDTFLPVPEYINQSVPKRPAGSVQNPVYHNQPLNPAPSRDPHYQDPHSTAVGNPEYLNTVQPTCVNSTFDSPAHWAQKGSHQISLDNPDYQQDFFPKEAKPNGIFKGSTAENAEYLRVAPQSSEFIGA

[8] = tested on: A549; test: Antitumor activity against human A549 cells xenografted in BALB/c nude mouse assessed as tumor necrosis at 30 mg/kg, ig administered every 2 days for 19 days by hematoxylin/eosin-staining based histological analysis; type: functional, organism-based
[9] = tested on: A549; test: Induction of apoptosis in human A549 cells assessed as early apoptotic cells at 1 uM after 72 hrs by FITC-annexin V/propidium iodide-double staining based flow cytometry (reference value: 9.38%); type: functional
[10] = tested on: A549; test: Induction of apoptosis in human A549 cells assessed as late apoptotic cells at 8 uM after 72 hrs by FITC-annexin V/propidium iodide-double staining based flow cytometry (reference value: 6.59%); type: functional
[11] = in vitro; conditions: mouse, L929 cells
[12] = tested on: A549; test: Induction of apoptosis in human A549 cells assessed as late apoptotic cells at 1 uM after 72 hrs by FITC-annexin V/propidium iodide-double staining based flow cytometry (reference value: 6.59%); type: functional
[13] = biological target: Receptor tyrosine-protein kinase erbB-2 (Homo sapiens, UniProt P04626); test: Inhibition of wild type human N-terminal His-tagged HER2 cytoplasmic domain (676 to 1255 residues) expressed in baculovirus expression system after 1 hr in presence of ULight-labeled peptide substrate and ATP by LANCE ultra kinase assay
Receptor tyrosine-protein kinase erbB-2, sequence (P04626 whole entry, the tested form may be a part): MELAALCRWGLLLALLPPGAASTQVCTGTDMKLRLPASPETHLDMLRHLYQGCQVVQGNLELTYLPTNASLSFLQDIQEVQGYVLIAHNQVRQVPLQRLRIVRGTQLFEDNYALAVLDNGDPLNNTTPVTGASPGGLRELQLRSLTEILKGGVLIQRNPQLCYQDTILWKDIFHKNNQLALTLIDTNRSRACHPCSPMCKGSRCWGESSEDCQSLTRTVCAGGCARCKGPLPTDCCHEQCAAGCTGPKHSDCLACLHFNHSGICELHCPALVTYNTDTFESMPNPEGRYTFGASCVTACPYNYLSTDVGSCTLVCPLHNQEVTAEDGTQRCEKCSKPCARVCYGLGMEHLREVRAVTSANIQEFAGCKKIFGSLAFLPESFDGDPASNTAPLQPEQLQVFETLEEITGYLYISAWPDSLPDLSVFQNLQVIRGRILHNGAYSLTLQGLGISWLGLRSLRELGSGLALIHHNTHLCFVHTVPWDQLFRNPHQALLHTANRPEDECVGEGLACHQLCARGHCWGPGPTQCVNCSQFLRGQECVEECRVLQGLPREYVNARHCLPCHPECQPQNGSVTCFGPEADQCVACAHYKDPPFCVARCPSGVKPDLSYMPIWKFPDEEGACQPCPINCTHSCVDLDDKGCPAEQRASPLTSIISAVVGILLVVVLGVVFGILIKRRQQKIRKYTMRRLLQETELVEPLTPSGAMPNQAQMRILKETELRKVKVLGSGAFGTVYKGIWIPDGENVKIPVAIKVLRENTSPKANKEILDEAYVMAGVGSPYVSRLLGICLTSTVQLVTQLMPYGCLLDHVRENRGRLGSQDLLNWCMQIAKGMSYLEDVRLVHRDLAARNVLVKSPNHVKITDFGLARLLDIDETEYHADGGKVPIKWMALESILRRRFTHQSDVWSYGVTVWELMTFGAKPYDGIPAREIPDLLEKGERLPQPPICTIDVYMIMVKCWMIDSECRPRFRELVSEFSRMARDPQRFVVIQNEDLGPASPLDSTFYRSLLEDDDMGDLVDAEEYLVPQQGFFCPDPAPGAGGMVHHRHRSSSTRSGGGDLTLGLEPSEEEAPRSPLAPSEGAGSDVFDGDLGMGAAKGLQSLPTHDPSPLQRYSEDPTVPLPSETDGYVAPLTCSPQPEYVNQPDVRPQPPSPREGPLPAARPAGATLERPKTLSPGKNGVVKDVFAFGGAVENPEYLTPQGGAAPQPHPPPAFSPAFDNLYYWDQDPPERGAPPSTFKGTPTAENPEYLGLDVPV

[14] = tested on: A549; test: Induction of apoptosis in human A549 cells assessed as late apoptotic cells at 4 uM after 72 hrs by FITC-annexin V/propidium iodide-double staining based flow cytometry (reference value: 6.59%); type: functional
[15] = tested on: A549; test: Induction of apoptosis in human A549 cells after 72 hrs by FITC-annexin V/propidium iodide-double staining based flow cytometry; type: functional, cell-based
[16] = tested on: A549; test: Induction of apoptosis in human A549 cells assessed as early apoptotic cells at 4 uM after 72 hrs by FITC-annexin V/propidium iodide-double staining based flow cytometry (reference value: 9.38%); type: functional
[17] = biological target: Epidermal growth factor receptor (Homo sapiens, UniProt P00533, T790M)
Epidermal growth factor receptor (Homo sapiens, UniProt P00533, T790M), sequence (P00533 25-1210 T790M limits assumed): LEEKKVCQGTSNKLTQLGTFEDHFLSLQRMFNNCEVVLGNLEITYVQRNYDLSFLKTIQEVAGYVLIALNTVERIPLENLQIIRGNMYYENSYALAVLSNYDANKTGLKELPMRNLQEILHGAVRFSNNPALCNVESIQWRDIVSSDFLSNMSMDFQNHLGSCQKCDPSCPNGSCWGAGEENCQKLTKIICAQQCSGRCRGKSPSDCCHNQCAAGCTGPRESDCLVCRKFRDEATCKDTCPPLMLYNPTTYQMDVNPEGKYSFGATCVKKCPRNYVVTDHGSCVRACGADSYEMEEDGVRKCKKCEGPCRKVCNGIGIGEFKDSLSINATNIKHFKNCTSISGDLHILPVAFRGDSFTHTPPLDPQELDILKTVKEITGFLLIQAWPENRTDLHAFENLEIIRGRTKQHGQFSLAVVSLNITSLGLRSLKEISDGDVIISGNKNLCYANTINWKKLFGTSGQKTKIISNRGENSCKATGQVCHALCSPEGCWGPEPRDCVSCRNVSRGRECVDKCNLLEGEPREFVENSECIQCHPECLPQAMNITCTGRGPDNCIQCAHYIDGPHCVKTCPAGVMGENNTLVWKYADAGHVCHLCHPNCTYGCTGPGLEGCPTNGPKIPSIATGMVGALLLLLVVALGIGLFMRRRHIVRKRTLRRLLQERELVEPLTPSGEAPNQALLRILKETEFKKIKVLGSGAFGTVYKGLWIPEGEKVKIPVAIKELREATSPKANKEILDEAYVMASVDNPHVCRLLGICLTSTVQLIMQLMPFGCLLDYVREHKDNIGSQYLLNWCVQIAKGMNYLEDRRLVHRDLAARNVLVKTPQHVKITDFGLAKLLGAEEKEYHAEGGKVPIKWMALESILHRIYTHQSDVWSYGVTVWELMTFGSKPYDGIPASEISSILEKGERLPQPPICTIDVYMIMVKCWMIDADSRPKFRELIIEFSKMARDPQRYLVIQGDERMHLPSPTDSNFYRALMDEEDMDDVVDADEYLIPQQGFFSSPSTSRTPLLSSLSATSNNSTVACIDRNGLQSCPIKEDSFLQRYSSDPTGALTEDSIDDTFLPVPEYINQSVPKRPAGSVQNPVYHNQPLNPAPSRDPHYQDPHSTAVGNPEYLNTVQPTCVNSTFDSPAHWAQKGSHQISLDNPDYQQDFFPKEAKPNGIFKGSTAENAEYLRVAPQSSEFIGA

[18] = tested on: L929; test: Cytotoxicity against mouse L929 cells assessed as cell growth inhibition after 72 hrs by MTT assay; type: cell-based; conditions: L929, 72 h
[19] = tested on: A549; test: Cytotoxicity against human A549 cells assessed as reduction in intracellular ATP levels at 8 uM after 24 hrs by luciferase-luciferin based assay; type: functional, cell-based
Method in brief: as §1

[20] = tested on: A549; test: Cytotoxicity against human A549 cells assessed as depletion of intracellular ATP levels at 2 uM after 72 hrs by luciferase-luciferin based assay; type: functional, cell-based
Method in brief: as §1

[21] = tested on: A549; test: Cytotoxicity against human A549 cells assessed as effect on intracellular ATP levels at 6 uM after 24 hrs by luciferase-luciferin based assay; type: functional, cell-based
Method in brief: as §1

[22] = tested on: A549; test: Cytotoxicity against human A549 cells assessed as depletion of intracellular ATP levels at 8 uM after 72 hrs by luciferase-luciferin based assay; type: functional, cell-based
Method in brief: as §1

| Compound | IC50 [1] [nM] | IC50 [2] [µM] | also measured |
| --- | --- | --- | --- |
| COc1cc2ncnc(Nc3ccc(OCc4cccc(F)c4)c(Cl)c3)c2cc1OCCCN1CCNCCNCCNCC1 | 958 | 3.4 | Activity [3]: 81.53%; Activity [4]: Non-Toxic; Activity [5]: inactive; inhibition in vivo at 30 mg/kg [6]: 44.2%; IC50 [7]: 1.4 nM; Activity [8]: Active; Activity [9]: 6.25%; Activity [10]: 7.94%; inhibition at 72 h, 1 µM [11]: 37.6%; Activity [12]: 11.16%; IC50 [13]: 2.1 nM; Activity [14]: 4.36%; Activity [15]: Dose-dependent effect; Activity [16]: 54.62%; IC50 [17]: 16.5 nM; IC50 [18]: 2740 nM; Activity [19]: Active; Activity [20]: Active |
| COc1cc2ncnc(Nc3ccc(C#N)cc3F)c2cc1OCCCN1CCNCCNCC1 | 12700 | > 50 | – |
| COc1cc2ncnc(Nc3cccc(Cl)c3)c2cc1OCCCN1CCNCCNCC1 | 1120 | > 50 | – |
| C#Cc1cccc(Nc2ncnc3cc(OC)c(OCCCN4CCNCCNCC4)cc23)c1 | 2230 | > 50 | – |
| COc1cc2ncnc(Nc3ccc(C#N)cc3F)c2cc1OCCCN1CCNCCNCCNCC1 | 6370 | > 50 | – |
| CCc1cc(Br)ccc1Nc1ncnc2cc(OC)c(OCCCN3CCNCCNCCNCC3)cc12 | 5650 | > 50 | – |
| COc1cc2ncnc(Nc3cccc(F)c3)c2cc1OCCCN1CCNCCNCCNCC1 | 1860 | > 50 | – |
| CCc1cc(Br)ccc1Nc1ncnc2cc(OC)c(OCCCN3CCNCCNCC3)cc12 | 18800 | > 50 | – |
| COc1cc2ncnc(Nc3cccc(F)c3)c2cc1OCCCN1CCNCCNCC1 | 7910 | > 50 | – |
| COc1cccc(Nc2ncnc3cc(OC)c(OCCCN4CCNCCNCCNCC4)cc23)c1 | 3210 | > 50 | – |
| COc1cc2ncnc(Nc3ccc(F)c(Cl)c3)c2cc1OCCCN1CCOCC1 [GEFITINIB] | – | – | Activity [3]: 20.72%; Activity [4]: Non-Toxic; Activity [5]: inactive; Activity [10]: 7.05%; Activity [19]: Active |
| COc1cc2ncnc(Nc3ccc(F)c(Cl)c3)c2cc1OCCCN1CCNCCNCC1 | 1310 | > 50 | IC50 [7]: 8.3 nM |
| COc1cccc(Nc2ncnc3cc(OC)c(OCCCN4CCNCCNCC4)cc23)c1 | 8530 | > 50 | – |
| COc1cc2ncnc(Nc3ccc(OCc4cccc(F)c4)c(Cl)c3)c2cc1OCCCN1CCNCCNCC1 | 442 | 7.25 | Activity [5]: inactive; IC50 [7]: 0.3 nM; Activity [22]: Active; IC50 [13]: 9.6 nM; IC50 [17]: 40.6 nM; Activity [19]: Active |

Further molecules by falling IC50 [2], results first:

| IC50 [1] [nM] | IC50 [2] [µM] | Compound | also measured |
| --- | --- | --- | --- |
| 4080 | 44.2 | COc1cc2ncnc(Nc3ccc(Cl)cc3Cl)c2cc1OCCCN1CCNCCNCC1 | – |
| 1560 | 37.3 | COc1cc2ncnc(Nc3cccc(C(F)(F)F)c3)c2cc1OCCCN1CCNCCNCC1 | – |
| 2320 | 34.3 | COc1cc2ncnc(Nc3cccc(Br)c3)c2cc1OCCCN1CCNCCNCC1 | – |
| 1060 | 34.3 | COc1cc2ncnc(Nc3ccc(F)c(Br)c3)c2cc1OCCCN1CCNCCNCC1 | – |
| 1110 | 28.6 | C#Cc1cccc(Nc2ncnc3cc(OC)c(OCCCN4CCNCCNCCNCC4)cc23)c1 | – |
| 1420 | 27.1 | COc1cc2ncnc(Nc3cccc(Cl)c3)c2cc1OCCCN1CCNCCNCCNCC1 | – |
| 2220 | 26.2 | COc1cc2ncnc(Nc3cccc(I)c3)c2cc1OCCCN1CCNCCNCC1 | – |
| 4380 | 23.8 | COc1cc2ncnc(Nc3ccc(Cl)cc3Cl)c2cc1OCCCN1CCNCCNCCNCC1 | – |
| 1010 | 20.2 | COc1cc2ncnc(Nc3ccc(F)c(Cl)c3)c2cc1OCCCN1CCNCCNCCNCC1 | IC50 [7]: 6.6 nM |
| 561 | 16.1 | COc1cc2ncnc(Nc3ccc(Br)cc3F)c2cc1OCCCN1CCNCCNCC1 | IC50 [7]: 28.2 nM |
| 1950 | 15.7 | COc1cc2ncnc(Nc3cccc(C(F)(F)F)c3)c2cc1OCCCN1CCNCCNCCNCC1 | – |
| 1840 | 15.2 | COc1cc2ncnc(Nc3ccc(Br)cc3F)c2cc1OCCCN1CCNCCNCCNCC1 | – |
| 1050 | 14.7 | COc1cc2ncnc(Nc3cccc(Br)c3)c2cc1OCCCN1CCNCCNCCNCC1 | – |
| 2540 | 14.5 | COc1cc2ncnc(Nc3cccc(I)c3)c2cc1OCCCN1CCNCCNCCNCC1 | – |
| 1580 | 11.8 | COc1cc2ncnc(Nc3ccc(F)c(Br)c3)c2cc1OCCCN1CCNCCNCCNCC1 | – |
| 2980 | 6.23 | COc1cc2ncnc(Nc3ccc(Cl)c(C(F)(F)F)c3)c2cc1OCCCN1CCNCCNCC1 | – |
| 1710 | 5.35 | COc1cc2ncnc(Nc3ccc(Cl)c(C(F)(F)F)c3)c2cc1OCCCN1CCNCCNCCNCC1 | – |
| – | 3.64 | CS(=O)(=O)CCNCc1ccc(-c2ccc3ncnc(Nc4ccc(OCc5cccc(F)c5)c(Cl)c4)c3c2)o1 [LAPATINIB] | Activity [3]: 52.04%; Activity [5]: inactive; Activity [10]: 5.73%; inhibition at 72 h, 1 µM [11]: 35%; Activity [21]: Active; IC50 [18]: 2050 nM |
